Measured values: ChEMBL document CHEMBL1152867, “Targeting QseC signaling and virulence for antibiotic development” (Science, 2008)
Active and inactive are the calls of the source. The calls are words filed in the database; no cut-off is given here.

Tests used:
[1] = target: Beta-3 adrenergic receptor (Homo sapiens) (UniProt P13945); test: Activation of human beta-3-adrenergic receptor expressed in HEK293 cells assessed as cAMP release at 5 uM; format: functional, cell-based
Procedure, shortened: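 Live HEK293 cells carried an EPAC-based cAMP BRET reporter and expressed endogenous β2 or exogenous β1 or β3 adrenergic receptors. Cells were exposed to test compound alone at 5 μM. Values are means of triplicates, representative of 3 experiments.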

[2] = target: Beta-2 adrenergic receptor (Homo sapiens) (UniProt P07550); test: Effect on terbulaline-induced human beta-2-adrenergic receptor activation expressed in HEK293 cells assessed as cAMP release at 5 uM; format: functional, cell-based
Procedure, shortened: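 HEK293 cells carried an EPAC-based cAMP BRET reporter. The agonist for β1 (exogenous) was 1 nM dobutamine, for β2 (endogenous) 100 nM terbutaline, and for β3 (exogenous) 10 nM BRL37344. Each agonist was given alone or with 5 μM compound. Live-cell cAMP was read as triplicate means, representative of 3 experiments.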

[3] = Cmax in CD1 mouse at 20 mg/kg, iv administered as bolus dose; format: ADME, organism-based; parameters: dose 20 mg/kg, route intravenous; details: in vivo
Procedure, shortened: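 Groups of three were bled terminally by cardiac puncture at set times. Plasma was acetonitrile-precipitated with internal standard and quantified by electrospray LC/MS/MS against a plasma standard curve (10-1000 ng/ml). Noncompartmental analysis was used.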

[4] = test system: Escherichia coli; test: Inhibition of [3H]norepinephrine binding to Escherichia coli Qsec at 5 pM by liposome-based scintillation counting assay
Procedure, shortened: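 Liposomes reconstituted with QseC were loaded with tritiated norepinephrine (5 μM) by freeze-thaw in liquid N2 and held 10 min at room temperature, so unbound signal could diffuse out. They were pelleted at 12,000g for 5 min and counted for tritium. Counts were normalized to liposomes loaded with 5 μM tyrosine. Compound was tested at 5 pM and 5 fM.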

[5] = test system: Escherichia coli; test: Inhibition of epinephrine-induced Escherichia coli Qsec autophosphorylation at 5 pM by liposome-based SDS-PAGE
[6] = test system: Escherichia coli; test: Inhibition of AI3-induced Qsec-dependent virulence gene eae expression in Escherichia coli at 5 pM by quantitative real-time PCR; format: functional, organism-based
[7] = test system: Escherichia coli; test: Inhibition of epinephrine-induced EspA protein secretion in Escherichia coli 8624 at 5 pM by Western blot; format: functional, organism-based
Procedure, shortened: (§1)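 Secreted proteins in cell-free supernatant were TCA-precipitated and immunoblotted with rabbit polyclonal anti-EspA and anti-EspB, with ECL detection.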

[8] = test system: Escherichia coli; test: Inhibition of epinephrine-induced EspB protein secretion in Escherichia coli 8624 at 5 pM by Western blot; format: functional, organism-based; procedure, shortened: as §1
[9] = test system: Escherichia coli; test: Bactericidal activity against Escherichia coli 8624 at 1 uM; format: functional, organism-based
[10] = test system: Escherichia coli; test: Bactericidal activity against Escherichia coli 8624 at 1 uM in presence of epinephrine; format: functional, organism-based
[11] = test system: Escherichia coli; test: Antibacterial activity against Escherichia coli infected in New Zealand white rabbit assessed as inhibition of bacterial colonization in ileum at 20 mg/kg administered along with bacterial challenge; format: functional, organism-based; parameters: dose 20 mg/kg
[12] = test system: Escherichia coli; test: Antibacterial activity against Escherichia coli infected in New Zealand white rabbit assessed as inhibition of bacterial colonization in cecum at 20 mg/kg administered 3 hrs post-bacterial challenge; format: functional, organism-based; parameters: dose 20 mg/kg; details: Caecum
[13] = test system: Salmonella typhimurium; test: Antibacterial activity against Salmonella Typhimurium SL1344 infected in 129x1/SvJ mouse assessed as survival at 20 mg/kg, po administered 3 hrs pre and 3 hrs post-bacterial challenge measured after 12 days; format: functional
Procedure, shortened: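 Female 129x1/SvJ mice, 7–9 weeks old, were infected intraperitoneally with 10^8 cfu S. typhimurium SL1344. The test agent was given orally at 20 mg/kg in 5% DMSO/23% PEG400/70% Na bicarbonate pH 9/2% Tween 80, 3 h before and 3 h after infection. Controls were drug alone and infection alone. Groups of 10 mice were used and the experiment was repeated twice. Morbidity and death were recorded daily, and survivors were euthanized at day 12.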

[14] = test system: Salmonella typhimurium; test: Antibacterial activity against Salmonella Typhimurium SL1344 infected in 129x1/SvJ mouse assessed as reduction of bacterial CFU in spleen at 20 mg/kg, po after 48 hrs relative to control; format: functional
[15] = Cmax in CD1 mouse at 20 mg/kg, po; format: ADME, organism-based; parameters: dose 20 mg/kg, route oral; details: in vivo
Procedure, shortened: (§2)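 Terminal cardiac bleeds were taken in groups of three at set times. Plasma was acetonitrile-precipitated with internal standard and analysed by LC/MS/MS against a spiked-plasma standard curve. Parameters came from noncompartmental analysis.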

[16] = AUC in CD1 mouse at 20 mg/kg, po; format: ADME, organism-based; parameters: dose 20 mg/kg, route oral; details: plasma; procedure, shortened: as §2
[17] = test system: Mus musculus; test: Toxicity in CD1 mouse assessed as change in body weight at 20 mg/kg, po administered daily once for 5 days measured 3 days after final dose; format: organism-based; parameters: dose 20 mg/kg, route oral; details: in vivo, 72 h
Procedure, shortened: (§3)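 Female CD-1 mice (~22 g), three per group, given 20 mg/kg by oral gavage once daily for 5 days. Vehicle-only mice served as controls. Animals were weighed and observed daily. Three days after the last dose they were weighed and sacrificed. Blood was taken for chemistry and complete blood counts, and organs were weighed.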

[18] = test system: Mus musculus; test: Toxicity in CD1 mouse assessed as cholesterol levels at 20 mg/kg, po administered daily once for 5 days measured 3 days after final dose; format: organism-based; parameters: dose 20 mg/kg, route oral; details: in vivo, 72 h; procedure, shortened: as §3
[19] = test system: Mus musculus; test: Toxicity in CD1 mouse assessed as triglyceride levels at 20 mg/kg, po administered daily once for 5 days measured 3 days after final dose; format: organism-based; parameters: dose 20 mg/kg, route oral; details: in vivo, 72 h; procedure, shortened: as §3
[20] = test system: Mus musculus; test: Toxicity in CD1 mouse assessed as alanine transferase levels at 20 mg/kg, po administered daily once for 5 days measured 3 days after final dose; format: organism-based; parameters: dose 20 mg/kg, route oral; details: in vivo, 72 h
[21] = test system: Mus musculus; test: Toxicity in CD1 mouse assessed as alkaline phosphatase levels at 20 mg/kg, po administered daily once for 5 days measured 3 days after final dose; format: organism-based; parameters: dose 20 mg/kg, route oral; details: in vivo, 72 h
[22] = test system: Mus musculus; test: Toxicity in CD1 mouse assessed as phosphate levels at 20 mg/kg, po administered daily once for 5 days measured 3 days after final dose; format: organism-based; parameters: dose 20 mg/kg, route oral; details: in vivo, 72 h; procedure, shortened: as §3
[23] = test system: Mus musculus; test: Toxicity in CD1 mouse assessed as urea nitrogen levels at 20 mg/kg, po administered daily once for 5 days measured 3 days after final dose; format: organism-based; parameters: dose 20 mg/kg, route oral; details: in vivo, 72 h; procedure, shortened: as §3
[24] = test system: Mus musculus; test: Toxicity in CD1 mouse assessed as creatinine levels at 20 mg/kg, po administered daily once for 5 days measured 3 days after final dose; format: organism-based; parameters: dose 20 mg/kg, route oral; details: in vivo, 72 h; procedure, shortened: as §3
[25] = test system: Mus musculus; test: Toxicity in CD1 mouse assessed as WBC counts at 20 mg/kg, po administered daily once for 5 days measured 3 days after final dose; format: organism-based; parameters: dose 20 mg/kg, route oral; details: in vivo, 72 h
[26] = test system: Mus musculus; test: Toxicity in CD1 mouse assessed as lymphocyte counts at 20 mg/kg, po administered daily once for 5 days measured 3 days after final dose; format: organism-based; parameters: dose 20 mg/kg, route oral; details: in vivo, 72 h; procedure, shortened: as §3
[27] = test system: Mus musculus; test: Toxicity in CD1 mouse assessed as eosinophil counts at 20 mg/kg, po administered daily once for 5 days measured 3 days after final dose; format: organism-based; parameters: dose 20 mg/kg, route oral; details: in vivo, 72 h; procedure, shortened: as §3
[28] = test system: Mus musculus; test: Toxicity in CD1 mouse assessed as hemoglobin levels at 20 mg/kg, po administered daily once for 5 days measured 3 days after final dose; format: organism-based; parameters: dose 20 mg/kg, route oral; details: in vivo, 72 h; procedure, shortened: as §3
[29] = test system: Mus musculus; test: Toxicity in CD1 mouse assessed as hematocrit content at 20 mg/kg, po administered daily once for 5 days measured 3 days after final dose; format: organism-based; parameters: dose 20 mg/kg, route oral; details: in vivo, 72 h; procedure, shortened: as §3
[30] = test system: Mus musculus; test: Toxicity in CD1 mouse assessed as red cell distribution width at 20 mg/kg, po administered daily once for 5 days measured 3 days after final dose; format: organism-based; parameters: dose 20 mg/kg, route oral; details: in vivo, 72 h; procedure, shortened: as §3
[31] = test system: Mus musculus; test: Toxicity in CD1 mouse assessed as mean platelet volume at 20 mg/kg, po administered daily once for 5 days measured 3 days after final dose; format: organism-based; parameters: dose 20 mg/kg, route oral; details: in vivo, 72 h; procedure, shortened: as §3
[32] = test system: Francisella tularensis subsp. tularensis SCHU S4; test: Bacteriostatic activity against Francisella tularensis SCHU S4 at 1 uM; format: functional, organism-based

Beta-3 adrenergic receptor (Homo sapiens), sequence (P13945 whole entry, looked up): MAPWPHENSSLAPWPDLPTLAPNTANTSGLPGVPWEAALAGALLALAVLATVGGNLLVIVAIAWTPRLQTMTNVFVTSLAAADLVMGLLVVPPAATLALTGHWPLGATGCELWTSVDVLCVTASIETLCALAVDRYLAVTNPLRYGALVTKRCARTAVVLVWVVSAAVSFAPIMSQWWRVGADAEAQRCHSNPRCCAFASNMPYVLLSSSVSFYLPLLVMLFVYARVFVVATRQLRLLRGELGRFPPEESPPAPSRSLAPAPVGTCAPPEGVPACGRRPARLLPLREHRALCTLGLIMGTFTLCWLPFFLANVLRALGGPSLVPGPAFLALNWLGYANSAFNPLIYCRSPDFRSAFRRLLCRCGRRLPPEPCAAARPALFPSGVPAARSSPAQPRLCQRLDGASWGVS
Beta-2 adrenergic receptor (Homo sapiens), sequence (P07550 whole entry, looked up): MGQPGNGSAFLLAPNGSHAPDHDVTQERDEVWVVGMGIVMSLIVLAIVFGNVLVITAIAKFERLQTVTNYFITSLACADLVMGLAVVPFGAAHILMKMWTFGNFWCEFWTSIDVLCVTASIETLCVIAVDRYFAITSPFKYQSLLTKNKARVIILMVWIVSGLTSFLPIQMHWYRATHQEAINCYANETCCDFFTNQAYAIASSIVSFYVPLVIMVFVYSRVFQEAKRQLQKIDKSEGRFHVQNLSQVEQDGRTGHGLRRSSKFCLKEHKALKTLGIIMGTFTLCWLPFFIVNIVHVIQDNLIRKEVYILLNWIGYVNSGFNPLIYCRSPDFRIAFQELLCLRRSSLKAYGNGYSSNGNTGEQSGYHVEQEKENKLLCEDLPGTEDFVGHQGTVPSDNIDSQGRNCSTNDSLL

SMILES: O=S(=O)(Nc1ccccc1)c1ccc(NC(=S)Nc2ccccc2)cc1
- Activity [1]: inactive
- Activity [2]: inactive
- Cmax [3]: 4750 ng/mL
- Activity [4]: Active
- Activity [5]: inactive
- Activity [6]: Active
- Activity [7]: Active
- Activity [8]: Active
- Activity [9]: inactive
- Activity [10]: inactive
- Activity [11]: inactive
- Activity [12]: inactive
- Activity [13]: 20%
- fold change (FC) [14]: 10
- Cmax [15]: 2700 ng/mL
- AUC [16]: 3470 ng·h/mL
- Activity [17]: Non-toxic
- Activity [18]: 122 mg/dL
- Activity [19]: 99.3 mg/dL
- Activity [20]: 31.7 U/L
- Activity [21]: 141.3 U/L
- Activity [22]: 11 mg/dL
- Activity [23]: 19 mg/dL
- Activity [24]: 0.2 mg/dL
- Activity [25]: 1.5 K/uL
- Activity [26]: 82%
- Activity [27]: 0.7%
- Activity [28]: 12 g/dL
- Activity [29]: 38.5%
- Activity [30]: 17.6%
- Activity [31]: 5 fL
- Activity [32]: inactive
